Assay results from different studies.
Compare with care: the assays were run in different laboratories.
Target: Dual specificity testis-specific protein kinase 1 (TESK1, Homo sapiens, UniProt Q15569)

With `CC(C)(O)[C@H]1CC[C@H](Nc2ccc3ncc(-c4cccc(C(F)(F)F)c4)n3n2)CC1` the remaining activity was 83.5% (enzyme activity, inhibitor; 1 µM).
`Nc1ncnc2occ(-c3ccc(NC(=O)Nc4cc(C(F)(F)F)ccc4F)cc3)c12` has a remaining signal of 7.4% (cell-free assay, inhibitor; 20 µM).
`COc1cc(Nc2cnc(C#N)c(O[C@H](C)CN(C)C)n2)ncc1-c1cnn(C)c1` has a remaining activity of 110% (enzyme activity, inhibitor, radiometric; 1 µM).
The remaining binding of `O=C1CCc2cc(Nc3cc(OC4CCOCC4)c([N+](=O)[O-])cc3Cl)ccc2N1` is reported as 92% (cell-free assay, competition with immobilised ligand; 1 µM).
`Cc1ccc(C(=O)Nc2ccc(CN3CCN(C)CC3)c(C(F)(F)F)c2)cc1C#Cc1cnc2cccnn12` has a remaining activity of 100% (enzyme activity, inhibitor; 23.5 nM).
The remaining activity of `Cc1sc(C(=O)NC2COC2)cc1-n1cc(NC(=O)Nc2c(F)cccc2Cl)cn1` is reported as 88% (enzyme activity, inhibitor; 10 µM).
For `COc1cc(/C=C/C(=O)CC(=O)/C=C/c2ccc(O)c(OC)c2)ccc1O`, the activity vs control was 101% (enzyme activity, inhibitor; 1 µM).
The remaining binding of `c1ccc(N2CCN(Cc3nc4ccccc4[nH]3)CC2)nc1` is reported as 97% (binding, competition with immobilised ligand; 1 µM).
The remaining activity of `O=C(Nc1cnn(-c2csc(C(=O)NC3COC3)c2)c1)Nc1ccccc1Cl` is reported as 100% (enzyme activity, inhibitor; 5 µM).
